# Measured values of several laboratories.
# Lines come from different studies, so protocols differ.
# Target: Adenosine receptor A2a (ADORA2A, Homo sapiens, UniProt P29274)
# Effect on: ligand displacement
# Technique: radioligand
SMILES,conditions,Ki [µM]
OC[C@@]12C[C@@H]1[C@@H](n1cnc3c(N[C@@H](C4CCC4)C4CC4)nc(I)nc31)[C@H](O)[C@@H]2O,,3.08
c1coc(-c2nc3cc(NCCN4CCCCC4)ccc3o2)c1,cell membranes,11
CNC(=O)[C@@]12C[C@@H]1[C@@H](n1cnc3c(NCc4cn(-c5ccc(C(=O)NCCCF)cc5)nn4)nc(Cl)nc31)[C@H](O)[C@@H]2O,cell membranes,1.84
CCNC(=O)C1OC(n2cnc3c(N)nc(NN=CC4CCC=CO4)nc32)C(O)C1O (centres unmarked),,0.0233
CCCCCCN1CCCn2c1nc1c2c(=O)n(C)c(=O)n1C,cell membranes,2.07
CNC(=O)[C@@]12C[C@@H]1[C@@H](n1cnc3c(NCc4cccc(C#CCCCc5cn(-c6ccc(F)c(N)c6)nn5)c4)nc(Cl)nc31)[C@H](O)[C@@H]2O,cell membranes,2.73
c1coc(-c2nc3cc(CCN4CCCCC4)ccc3o2)c1,cell membranes,7
CNC(=O)c1csc(Nc2cccc(C)n2)n1,cell membranes,7.1
C=CN1CCCn2c1nc1c2c(=O)n(C)c(=O)n1C,cell membranes,> 10
CSC[C@@]12C[C@@H]1[C@@H](n1cnc3c(N)nc(I)nc31)[C@H](O)[C@@H]2O,,3.12
Nc1nc(-c2ccccc2)nn1C(=O)CCc1ccccc1,cell membranes,2
